Data as given in ChEMBL document CHEMBL1134856, “SAR of 2,6-diamino-3,5-difluoropyridinyl substituted heterocycles as novel p38MAP kinase inhibitors” (Bioorg Med Chem Lett, 2002).

Columns and labels:
[1] = target: Mitogen-activated protein kinase 14 (Mus musculus, UniProt P47811); test: […] inhibition of murine Mitogen-activated protein kinase p38 alpha activity, GST-ATF-2 as substrate in the presence of 120 uM ATP
How it was run: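 Phosphorylated His-tagged p38α MAP kinase of murine origin was used at 10 ng/well. Immobilised GST-ATF-2 served as substrate, with 120 μM cold ATP.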

[2] = target: T1, Prostaglandin G/H synthase 1 (Ovis aries, UniProt P05979); test: […] inhibition of ram seminal vesicle Prostaglandin G/H synthase 1 activity by determining PGE-2 by RIA
T1 sequence (P05979 whole entry): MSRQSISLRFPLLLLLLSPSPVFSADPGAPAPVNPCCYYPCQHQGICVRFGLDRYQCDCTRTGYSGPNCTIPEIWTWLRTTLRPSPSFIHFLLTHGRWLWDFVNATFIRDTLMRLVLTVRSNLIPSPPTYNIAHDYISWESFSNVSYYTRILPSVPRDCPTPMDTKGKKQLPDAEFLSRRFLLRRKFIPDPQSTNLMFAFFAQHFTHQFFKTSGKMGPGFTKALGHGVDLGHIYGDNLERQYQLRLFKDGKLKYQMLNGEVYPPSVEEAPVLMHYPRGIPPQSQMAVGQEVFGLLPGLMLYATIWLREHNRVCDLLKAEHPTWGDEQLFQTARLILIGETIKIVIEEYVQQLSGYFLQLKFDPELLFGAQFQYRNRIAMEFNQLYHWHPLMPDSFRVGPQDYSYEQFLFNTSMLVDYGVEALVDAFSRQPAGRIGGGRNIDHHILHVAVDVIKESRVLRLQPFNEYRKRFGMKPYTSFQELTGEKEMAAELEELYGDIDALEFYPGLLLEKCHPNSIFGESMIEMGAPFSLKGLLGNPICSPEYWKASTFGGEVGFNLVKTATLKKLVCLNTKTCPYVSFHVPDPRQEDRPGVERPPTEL

[3] = tested on: PBMC; test: Inhibition of LPS-stimulated TNF-alpha release from human peripheral blood mononuclear cells; type: functional, cell-based
How it was run: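 Human peripheral blood mononuclear cells from healthy volunteers were incubated with inhibitor and stimulated with LPS/IFN-γ for 3 h. TNF-α in the supernatants was determined by ELISA.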

[4] = tested on: Mus musculus; test: Inhibition of LPS induced TNF-alpha release in mice at 10 mg/kg peroral dose; type: functional; conditions: route oral
How it was run: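 Female OF1 mice, 8 weeks old, received compound by oral gavage in DMSO/corn oil. One hour after dosing, LPS (20 mg/kg) was given iv. Blood was collected 1 h later, and plasma TNF-α was measured by mouse-specific ELISA.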

[5] = tested on: Rattus norvegicus; test: Tested for inhibition of swelling in adjuvant induced arthritis rat at 25 mg/kg per orally; Toxic; type: functional; conditions: po
How it was run: (§1)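 Adjuvant-induced arthritis: female Wistar rats were immunised with Mycobacterium tuberculosis on day 0. They were dosed orally at 2 × 25 mg/kg per day from day 14 to day 20. Joint swelling was measured on day 20.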

[6] = tested on: Rattus norvegicus; test: Tested for inhibition of swelling in adjuvant induced arthritis rat at 25 mg/kg per orally; type: functional; conditions: route oral; how it was run: as §1
[7] = tested on: Rattus norvegicus; test: Dose-dependent protective activity at 10 mg/kg (po, b.i.d.) on cartilage damage in hind paws of CIA-rats; type: functional
[8] = Tested for the Cmax in rat at 10 mg/kg per orally; type: ADME, organism-based; set-up: dose 10 mg/kg, route oral; conditions: in vivo, po
[9] = organism: Homo sapiens; test: Inhibition of LPS-stimulated TNF-alpha release from human whole blood; type: functional
[10] = tested on: Rattus norvegicus; test: Dose-dependent protective activity at 30 mg/kg (po, b.i.d.) on bone apposition in hind paws of CIA-rats; type: functional
[11] = tested on: Rattus norvegicus; test: Dose-dependent protective activity at 10 mg/kg (po, b.i.d.) in loss of proteoglycans in hind paws of CIA-rats; type: functional
[12] = tested on: Rattus norvegicus; test: Dose-dependent protective activity at 3 mg/kg (po, b.i.d.) on cartilage damage in hind paws of CIA-rats; type: functional
[13] = tested on: Rattus norvegicus; test: Dose-dependent protective activity at 3 mg/kg (po, b.i.d.) on bone apposition in hind paws of CIA-rats; type: functional
[14] = Tested for the bioavailability in rat; type: ADME, organism-based; conditions: in vivo
[15] = tested on: Rattus norvegicus; test: Dose-dependent protective activity at 3 mg/kg (po, b.i.d.) on infiltration of cells in hind paws of CIA-rats; type: functional
[16] = tested on: Rattus norvegicus; test: Dose-dependent protective activity at 30 mg/kg (po, b.i.d.) on cartilage damage in hind paws of CIA-rats; type: functional
[17] = organism: Rattus norvegicus; test: Tested for inhibition of paw swelling in collagen induced arthritis in rat, perorally b.i.d.; type: functional; conditions: oral
How it was run: (§2)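 Female WAGxBUF/F1 rats were immunised intradermally with bovine nasal septum type II collagen in Freund's incomplete adjuvant; swelling began about 10 days later. Oral dosing, once or twice daily, started on day 13 and continued for 10 days. Read-out was paw swelling, with ED50 values reported.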

[18] = organism: Rattus norvegicus; test: Inhibition of LPS induced TNF-alpha release in rats; type: functional
[19] = tested on: Rattus norvegicus; test: Dose-dependent protective activity at 30 mg/kg (po, b.i.d.) on infiltration of cells in hind paws of CIA-rats; type: functional
[20] = tested on: Rattus norvegicus; test: Tested for inhibition of swelling in adjuvant induced arthritis rat at 25 mg/kg perorally b.i.d.; type: functional; conditions: route oral; how it was run: as §1
[21] = organism: Rattus norvegicus; test: Tested for inhibition of paw swelling in collagen induced arthritis in rat, perorally q.d.; type: functional; conditions: po; how it was run: as §2
[22] = tested on: Rattus norvegicus; test: Dose-dependent protective activity at 10 mg/kg (po, b.i.d.) on infiltration of cells in hind paws of CIA-rats; type: functional
[23] = Tested for the half life in rat; type: ADME, organism-based; conditions: in vivo
[24] = tested on: Rattus norvegicus; test: Dose-dependent protective activity at 3 mg/kg (po, b.i.d.) in loss of proteoglycans in hind paws of CIA-rats; type: functional
[25] = tested on: Rattus norvegicus; test: Dose-dependent protective activity at 10 mg/kg (po, b.i.d.) on bone apposition in hind paws of CIA-rats; type: functional
[26] = tested on: Rattus norvegicus; test: Dose-dependent protective activity at 30 mg/kg (po, b.i.d.) in loss of proteoglycans in hind paws of CIA-rats; type: functional

Sequence of Mitogen-activated protein kinase 14 (P47811 whole entry): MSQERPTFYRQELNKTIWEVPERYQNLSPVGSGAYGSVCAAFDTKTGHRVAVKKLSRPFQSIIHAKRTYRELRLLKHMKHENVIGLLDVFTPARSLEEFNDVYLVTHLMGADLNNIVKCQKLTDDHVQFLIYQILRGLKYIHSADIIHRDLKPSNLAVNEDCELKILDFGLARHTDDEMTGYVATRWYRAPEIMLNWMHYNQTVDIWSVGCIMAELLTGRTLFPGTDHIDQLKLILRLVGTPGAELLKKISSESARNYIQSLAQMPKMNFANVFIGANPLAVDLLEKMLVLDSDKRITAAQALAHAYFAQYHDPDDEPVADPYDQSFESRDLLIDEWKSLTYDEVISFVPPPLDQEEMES

Row | SMILES | IC50 [1] [µM] | IC50 [2] [µM] | IC50 [3] [µM] | inhibition in vivo at 10 mg/kg [4] [%] | further results
1 | Nc1nc(N)c(F)c(-n2nc(-c3ccncc3)c(-c3ccc(F)cc3)n2)c1F | 0.21 | 45 |  |  | 
2 | Nc1nc(F)c(F)c(-c2nc(-c3ccc(F)cc3)c(-c3ccncc3)o2)c1F | 2.1 | 100 | 1.93 |  | 
3 | Fc1ccc(-c2ncsc2-c2ccncc2)cc1 | 0.8 |  |  |  | 
4 | Fc1ccc(-c2[nH]nnc2-c2ccncc2)cc1 | 1.3 |  |  |  | 
5 | Nc1nc(N)c(F)c(-c2nc(-c3cccc(C(F)(F)F)c3)c(-c3ccncc3)[nH]2)c1F | 0.47 | 100 | 0.054 | 21 | 
6 | Nc1nc(N)c(F)c(-c2cc(-c3ccncc3)c(-c3ccc(F)cc3)[nH]2)c1F | 0.004 | 6.3 | 0.018 |  | 
7 | Fc1ccc(-c2nn(-c3c(F)c(F)nc(F)c3F)nc2-c2ccncc2)cc1 | 10 | 10 |  |  | 
8 | Nc1nc(F)c(F)c(-c2nc(-c3ccncc3)c(-c3ccc(F)cc3)[nH]2)c1F | 0.004 | 100 | 0.044 | 64 | inhibition in vivo at 25 mg/kg [5]: 71%
9 | Nc1nc(N)c(F)c(-c2nc(-c3ccc(F)cc3)c(-c3ccncc3)o2)c1F | 0.4 | 100 | 0.373 | 81 | inhibition in vivo at 25 mg/kg [6]: 19%
10 | Fc1ccc(-c2nc(-c3c(F)c(F)nc(F)c3F)oc2-c2ccncc2)cc1 | 100 |  |  |  | 
11 | Fc1ccc(-c2nc[nH]c2-c2ccncc2)cc1 | 1 |  |  |  | 
12 | Fc1ccc(-c2[nH]c(-c3c(F)c(F)nc(F)c3F)nc2-c2ccncc2)cc1 | 0.09 | > 100 | 0.074 | 3 | 
13 | Nc1nc(N)c(F)c(-c2nc(-c3ccc(F)cc3)c(-c3ccncc3)[nH]2)c1F | 0.016 | > 100 | 0.044 | 83 | Protective activity [7]: -44%; Cmax [8]: 3.12 µM; IC50 [9]: 0.25 µM; Protective activity [10]: -64%; Protective activity [11]: -38%; Protective activity [12]: -15%; Protective activity [13]: -4%; bioavailability [14]: 49%; Protective activity [15]: -11%; Protective activity [16]: -58%; ED50 [17]: 5 mg/kg; ED50 [18]: 4 mg/kg; Protective activity [19]: -45%; ED50 [20]: 10 mg/kg; ED50 [21]: 43 mg/kg; Protective activity [22]: -37%; half-life [23]: 1 h; Protective activity [24]: -17%; Protective activity [25]: -44%; Protective activity [26]: -42%
14 | Nc1nc(N)c(F)c(-c2nc(-c3ccc(F)cc3)c(-c3ccncc3)s2)c1F | 0.14 | 100 | 0.031 |  | 
15 | Nc1nc(N)c(F)c(-c2nc(-c3ccncc3)c(-c3cc4ccccc4o3)[nH]2)c1F | 0.005 | 100 | 0.027 | 1.8 | 
16 | Nc1nc(N)c(F)c(-c2nc(-c3ccncc3)c(-c3ccco3)[nH]2)c1F | 0.67 | 100 | 0.294 | 28 | 
17 | Fc1ccc(-c2[nH]ccc2-c2ccncc2)cc1 | 0.8 |  |  |  | 
